In brackets after ≈: the same amount, converted by molar mass. Activity calls are given as the source filed them. The calls are words filed in the database; no cut-off is given here.
What was measured:
Candida albicans = experiment: Antifungal activity against Candida albicans ATCC 09548 after 24 hrs by broth microdilution method; assay type: functional
Outline: (§1)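 Broth microdilution in microplates with a serial dilution series of compounds. Amphotericin B served as the fungicidal control and fluconazole as the fungistatic control. Yeast plates were incubated at 37 °C for 24 h.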

Pichia kudriavzevii = experiment: Antifungal activity against Candida krusei ATCC 6258 after 24 hrs by broth microdilution method; assay type: functional; outline: as §1
Candida parapsilosis = experiment: Antifungal activity against Candida parapsilosis ATCC 69548 after 24 hrs by broth microdilution method; assay type: functional; outline: as §1
Nakaseomyces glabratus = experiment: Antifungal activity against Candida glabrata ATCC 90030 after 24 hrs by broth microdilution method; assay type: functional; outline: as §1
Candida tropicalis = experiment: Antifungal activity against Candida tropicalis ATCC 750 after 24 hrs by broth microdilution method; assay type: functional; outline: as §1
Cryptococcus neoformans = experiment: Antifungal activity against Cryptococcus neoformans ATCC 90012 after 24 hrs by broth microdilution method; assay type: functional; conditions: for MIC50 / MIC: ATCC 90012, 24 h; for MIC: read-out: MIC100; outline: as §1
Staphylococcus aureus [1] = experiment: Antimicrobial activity against Staphylococcus aureus ATCC 6538 after 24 hrs by broth microdilution method; assay type: functional
Outline: (§2)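 Microplate broth microdilution with a serial dilution series of compounds, using chloramphenicol as the antibacterial control. Bacterial plates were incubated at 35 °C for 24 h.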

[2] = test system: Staphylococcus epidermidis; experiment: Antimicrobial activity against Staphylococcus epidermidis ATCC 12228 after 24 hrs by broth microdilution method; assay type: functional; outline: as §2
Bacillus cereus = experiment: Antimicrobial activity against Bacillus cereus ATCC 11778 after 24 hrs by broth microdilution method; assay type: functional; conditions: for MIC: read-out: MIC100; outline: as §2
Pseudomonas aeruginosa = experiment: Antimicrobial activity against Pseudomonas aeruginosa ATCC 9027 after 24 hrs by broth microdilution method; assay type: functional; outline: as §2
Salmonella typhimurium = experiment: Antimicrobial activity against Salmonella typhimurium ATCC 14028 after 24 hrs by broth microdilution method; assay type: functional; outline: as §2
Escherichia coli = experiment: Antimicrobial activity against Escherichia coli ATCC 25922 after 24 hrs by broth microdilution method; assay type: functional; conditions: for MIC50: ATCC 25922, 24 h; outline: as §2
Proteus mirabilis = experiment: Antimicrobial activity against Proteus mirabilis ATCC 25933 after 24 hrs by broth microdilution method; assay type: functional; outline: as §2
Trichophyton tonsurans = experiment: Antifungal activity against Trichophyton tonsurans after 48 hrs by broth microdilution method; assay type: functional; conditions: for MIC: read-out: MIC100
Outline: (§3)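 Broth microdilution against filamentous fungi with serially diluted compounds. Amphotericin B (fungicidal) and fluconazole (fungistatic) were run as controls. Plates were incubated at 30 °C for 48 h.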

Nannizzia gypsea = experiment: Antifungal activity against Microsporum gypseum after 48 hrs by broth microdilution method; assay type: functional; outline: as §3
[3] = Cytotoxicity against human PBMC after 48 hrs by MTT assay; assay type: cell-based; conditions: PBMC (peripheral blood mononuclear cells)
Outline: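 Normal human PBMC from healthy volunteers were isolated by Ficoll-Hypaque density gradient and seeded at 2.4 × 10⁶ cells/mL. Compounds were added at 100 to 0.06 and cells held 48 h at 37 °C, 5% CO₂. MTT was then added for 4 h, formazan dissolved in DMSO and A560 read. Untreated cells were taken as 100% viability. CC50 was obtained by linear regression.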

Staphylococcus aureus [4] = experiment: Ratio of MIC100 for chloramphenicol to MIC100 of compound for Staphylococcus aureus ATCC 6538 after 24 hrs by broth microdilution method; assay type: functional
[5] = ATCC 6538, 24 h, read-out: MIC50
[6] = Salmonella enterica subsp. enterica serovar Typhimurium

SMILES | MIC100 (Candida albicans) | MIC100 (Pichia kudriavzevii) | MIC100 (Candida parapsilosis) | MIC100 (Nakaseomyces glabratus) | MIC50 (Cryptococcus neoformans; read-out: MIC50) [µM] | MIC50 (Staphylococcus aureus [1]; [5]) [µM] | MIC50 [2] | MIC100 [2] | MIC (Bacillus cereus; ATCC 11778, 24 h) [µM] | MIC100 (Pseudomonas aeruginosa) | MIC100 (Salmonella typhimurium; [6]) | MIC100 (Escherichia coli) | MIC50 (Escherichia coli) [µM] | MIC50 (Proteus mirabilis) | MIC100 (Proteus mirabilis) | MIC50 (Candida albicans) | MIC50 (Candida parapsilosis) | MIC50 (Candida tropicalis) | MIC100 (Candida tropicalis) | CC50 at 48 h [3] [µM] | also measured
OC(Cn1cncn1)(Cn1cncn1)c1ccc(F)cc1F [FLUCONAZOLE] | inactive | inactive | inactive | inactive | 6530 (≈ 2000 µg/mL) |  |  |  |  |  |  |  |  |  |  |  |  |  |  |  | MIC50 (Candida tropicalis; ATCC 750, 24 h): 3260 µM (≈ 998 µg/mL)
CC(=O)Oc1ccc(C(=O)C2=C(O)[C@]3(CC=C(C)C)C[C@H](CC=C(C)C)[C@@](C)(CCC=C(C)C)[C@](CC=C(C)C)(C2=O)C3=O)cc1OC(C)=O | inactive | inactive | inactive | inactive | 56 (≈ 38.5 µg/mL) | 56 (≈ 38.5 µg/mL) | inactive | inactive | 0.227 (≈ 0.156 µg/mL) | inactive | inactive | inactive | 1820 (≈ 1250 µg/mL) | inactive | inactive | inactive | inactive | inactive | inactive | 114 | MIC (Staphylococcus aureus [1]; ATCC 6538, 24 h, read-out: MIC100): 3.64 µM (≈ 2.5 µg/mL); MIC50 (Bacillus cereus): inactive; MIC50 (Pseudomonas aeruginosa): inactive; MIC50 (Salmonella typhimurium; [6]): inactive; MIC50 (Pichia kudriavzevii; ATCC 6258, 24 h, read-out: MIC50): 3640 µM (≈ 2500 µg/mL); MIC (Cryptococcus neoformans): 3.64 µM (≈ 2.5 µg/mL); MIC (Trichophyton tonsurans): 3640 µM (≈ 2500 µg/mL); MIC50 (Nannizzia gypsea): inactive; Ratio (Staphylococcus aureus [4]): 3.31
CC(C)=CCC[C@]1(C)[C@@H](CC=C(C)C)C[C@@]2(CC=C(C)C)C(=O)C(C(=O)c3ccc(OC(=O)OC(C)(C)C)c(O)c3)=C(O)[C@]1(CC=C(C)C)C2=O | inactive |  | inactive | inactive | 555 (≈ 390 µg/mL) |  | inactive | inactive | 28.4 (≈ 20 µg/mL) | inactive | inactive | inactive | 555 (≈ 390 µg/mL) | inactive | inactive | inactive |  | inactive | inactive | > 142 | MIC50 (Staphylococcus aureus [1]; ATCC 6538, 24 h): 18 µM (≈ 12.7 µg/mL); MIC50 (Bacillus cereus; ATCC 11778, 24 h): 1800 µM (≈ 1270 µg/mL); MIC50 (Pseudomonas aeruginosa; ATCC 9027, 24 h): 58.2 µM (≈ 40.9 µg/mL); MIC50 (Salmonella typhimurium; Salmonella enterica, ATCC 14028, 24 h, read-out: MIC50): 57 µM (≈ 40.1 µg/mL); MIC50 (Pichia kudriavzevii; ATCC 6258, 24 h): 56.9 µM (≈ 40 µg/mL); MIC50 (Nakaseomyces glabratus; ATCC 90030, 24 h): 56.9 µM (≈ 40 µg/mL); MIC (Cryptococcus neoformans): 1.82 µM (≈ 1.28 µg/mL); MIC50 (Trichophyton tonsurans): 55 µM (≈ 38.7 µg/mL); MIC (Trichophyton tonsurans): 1820 µM (≈ 1280 µg/mL); MIC (Nannizzia gypsea; read-out: MIC100): 28.4 µM (≈ 20 µg/mL)
CC(C)=CCC[C@]1(C)[C@@H](CC=C(C)C)C[C@@]2(CC=C(C)C)C(=O)C(C(=O)c3ccc(OC(=O)c4ccccc4)c(OC(=O)c4ccccc4)c3)=C(O)[C@]1(CC=C(C)C)C2=O | inactive | inactive | inactive | inactive |  | 1540 (≈ 1250 µg/mL) | inactive | inactive |  | inactive | inactive | inactive | 48 (≈ 38.9 µg/mL) | inactive | inactive | inactive | inactive | inactive | inactive | > 123 | MIC100 (Staphylococcus aureus [1]): inactive; MIC100 (Bacillus cereus): inactive; MIC50 (Salmonella typhimurium; Salmonella enterica, ATCC 14028, 24 h): 49.3 µM (≈ 40 µg/mL); MIC50 (Pichia kudriavzevii): inactive; MIC50 (Nakaseomyces glabratus): inactive; MIC100 (Cryptococcus neoformans): inactive; MIC50 (Cryptococcus neoformans): 49.3 µM (≈ 40 µg/mL); MIC50 (Trichophyton tonsurans): inactive; MIC100 (Trichophyton tonsurans): inactive; MIC50 (Nannizzia gypsea): inactive; MIC100 (Nannizzia gypsea): inactive

Source: ChEMBL document CHEMBL2010801, “Semisynthesis and antimicrobial activity of novel guttiferone-A derivatives” (Bioorg Med Chem, 2012)
